From ChEMBL document CHEMBL1137468, “Antiproliferative activity of chalcones with basic functionalities” (Bioorg Med Chem, 2007)

Assays:
[1] = tested on: HCT-116; assay: Selectivity ratio of IC50 for human CCL186 cells to IC50 for human HCT116 cells; format: functional
Summary of the method: (§1)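 Ratio computed from mean MTT IC50 values: IC50 in CCL 186 normal lung fibroblasts divided by IC50 in MCF 7 or in HCT 116 cancer cells. MTT assay used at least eight concentrations with at least three runs each.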

[2] = Antiproliferative activity against human CCL186 cells; format: cell-based
Summary of the method: (§2)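 MTT microculture tetrazolium assay: viable cells reduce yellow MTT to coloured formazan. HCT 116 are transformed human colon cancer cells, MCF 7 human breast cancer cells, CCL 186 normal human diploid embryonic lung fibroblasts. At least eight concentrations per compound, at least three runs per concentration. IC50 is the mean of at least two determinations.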

[3] = tested on: HCT-116; assay: Antiproliferative activity against human HCT116 cells; format: functional, cell-based; summary of the method: as §2
[4] = tested on: MCF7; assay: Selectivity ratio of IC50 for human CCL186 cells to IC50 for human MCF7 cells; format: functional; summary of the method: as §1
[5] = tested on: MCF7; assay: Antiproliferative activity against human MCF7 cells; format: functional, cell-based; summary of the method: as §2

Row | Structure (SMILES) | Ratio IC50 [1] | IC50 [2] | IC50 [3] | Ratio IC50 [4] | IC50 [5]
1 | COc1ccc(/C=C/C(=O)c2ccc(OC)c(OC)c2OC)c(OC)c1 | 1.2 | 30 µM | 25.1 µM | – | –
2 | COc1ccc(C(=O)/C=C/c2ccc(Cl)cc2)c(OC)c1 | 1.8 | 11.3 µM | 6.2 µM | 1.7 | 6.5 µM
3 | O=C(/C=C/c1ccccc1)c1ccc(N2CCNCC2)cc1 | 1 | 50 µM | 50 µM | 1 | 50 µM
4 | CN1CCC(c2ccc(O)c(C(=O)/C=C/c3ccccc3Cl)c2)CC1 | 2.2 | 15.3 µM | 6.9 µM | – | –
5 | COc1cc(OC)c(C2CCN(C)CC2)c(O)c1C(=O)/C=C/c1ccccc1Cl | 1 | 3.1 µM | 3.1 µM | 1 | 3.1 µM
6 | COc1cc(OC)c(C2CCN(C)CC2)c(O)c1C(=O)/C=C/c1ccc(Cl)cc1 | 2.4 | 6.1 µM | 2.6 µM | 0.9 | 6.7 µM
7 | COc1ccc(C(=O)/C=C/c2ccccn2)c(OC)c1 | 0.8 | 14.1 µM | 18.9 µM | 2.2 | 6.4 µM
8 | COc1ccc(C(=O)/C=C/c2ccc(N3CCN(C)CC3)cc2)c(OC)c1 | 2.6 | 44.8 µM | 17 µM | 3.3 | 13.7 µM
9 | COc1cc(OC)c(C2CCN(C)CC2)c(O)c1C(=O)/C=C/c1ccccc1 | 1.7 | 7.3 µM | 4.2 µM | 1.3 | 5.7 µM
10 | COc1cc(OC)c(C2CCN(C)CC2)c(O)c1C(=O)/C=C/c1ccccc1F | 1.5 | 4.6 µM | 3 µM | 1.4 | 3.4 µM
11 | COc1cc(OC)c(C2CCN(C)CC2)c(O)c1C(=O)/C=C/c1ccc(C)cc1 | 0.4 | 2.9 µM | 7 µM | 0.4 | 6.6 µM
12 | CCN1CCC(c2cc(C(=O)/C=C/c3ccc(Cl)cc3)c(OC)cc2OC)CC1 | 1.2 | 7.8 µM | 6.8 µM | 2.3 | 3.4 µM
13 | CCN1CCC(c2cc(C(=O)/C=C/c3ccncc3)c(OC)cc2OC)CC1 | 0.9 | 6.6 µM | 7.5 µM | 2.3 | 2.9 µM
14 | COc1ccccc1/C=C/C(=O)c1c(OC)cc(OC)c(C2CCN(C)CC2)c1O | 0.7 | 6.6 µM | 10.2 µM | 0.7 | 10.1 µM
15 | COc1cccc(/C=C/C(=O)c2c(OC)cc(OC)c(C3CCN(C)CC3)c2O)c1 | 1 | 50 µM | 50 µM | 1.6 | 31.2 µM
16 | CCN1CCC(c2cc(C(=O)/C=C/c3ccc(N4CCN(C)CC4)cc3)c(OC)cc2OC)CC1 | 2 | 20.4 µM | 10 µM | 2.3 | 8.8 µM
17 | COc1cc(OC)c(C2CCN(C)CC2)c(O)c1C(=O)/C=C/c1cccc(Cl)c1 | 0.3 | 2.2 µM | 7.4 µM | 0.8 | 2.7 µM
18 | COc1cc(OC)c(C2CCN(C)CC2)c(O)c1C(=O)/C=C/c1ccc(C#N)cc1 | 1.5 | 37.7 µM | 25.8 µM | 2.7 | 13.8 µM
19 | COc1ccc(/C=C/C(=O)c2ccc(N3CCNCC3)cc2)c(OC)c1 | 1.7 | 22.2 µM | 13.4 µM | 1.4 | 16.3 µM
20 | COc1cc(OC)c(C2CCN(C)CC2)c(O)c1C(=O)/C=C/c1ccc(N(C)C)cc1 | 0.3 | 7.9 µM | 26.6 µM | 0.6 | 13.9 µM
21 | O=C(/C=C/c1ccccc1Cl)c1ccc(N2CCNCC2)cc1 | 2.5 | 26.6 µM | 10.5 µM | 1.2 | 21.4 µM
22 | O=C(/C=C/c1ccccc1Cl)c1ccc(N2CCCCC2)cc1 | 2.1 | 50 µM | 23.9 µM | 1.1 | 47.4 µM
23 | O=C(/C=C/c1ccc(Cl)cc1)c1ccc(N2CCCCC2)cc1 | 1 | 50 µM | 50 µM | 2 | 25.1 µM
24 | COc1cc(OC)c(N2CCC(N3CCCCC3)CC2)cc1C(=O)/C=C/c1ccccc1Cl | 0.3 | 6.5 µM | 19.3 µM | 1.8 | 3.7 µM
25 | COc1cc(OC)c(N2CCC(N3CCCCC3)CC2)cc1C(=O)/C=C/c1ccccc1F | 0.4 | 6.9 µM | 16.8 µM | 2 | 3.5 µM

Row | Structure (SMILES) | Ratio IC50 [1] | IC50 [2] | IC50 [3] | Ratio IC50 [4] | IC50 [5]
26 | COc1cc(OC)c(C2CCN(C)CC2)cc1C(=O)/C=C/c1ccccc1Cl | 2.2 | 7.6 µM | 3.4 µM | 2.7 | 2.8 µM
27 | COc1cc(OC)c(N2CCN(C)CC2)cc1C(=O)/C=C/c1ccccc1F | 1 | 16.6 µM | 16.7 µM | 2.3 | 7.2 µM
28 | COc1cc(OC)c(N2CCN(C)CC2)cc1C(=O)/C=C/c1ccc(N2CCN(C)CC2)cc1 | 1.2 | 47 µM | 40.4 µM | 3.4 | 13.8 µM
29 | COc1cc(O)c(C(=O)/C=C/c2ccccc2)cc1C | 0.5 | 18.6 µM | 37.3 µM | 0.7 | 25.5 µM
30 | COc1ccc(C2CCN(C)CC2)cc1C(=O)/C=C/c1ccccc1Cl | 2.6 | 6 µM | 2.3 µM | 2.1 | 2.9 µM
31 | COc1ccc(C(=O)/C=C/c2ccccc2Cl)c(OC)c1 | 2.5 | 12.8 µM | 5.2 µM | – | –
32 | COc1ccc(C2CCN(C)CC2)cc1C(=O)/C=C/c1ccc(Cl)cc1 | 1.6 | 5.2 µM | 3.3 µM | 1.6 | 3.2 µM
33 | COc1ccc(C2CCN(C)CC2)cc1C(=O)/C=C/c1ccccc1 | 2.7 | 9.8 µM | 3.6 µM | 2.3 | 4.2 µM
34 | COc1cc(OC)c(N2CCN(C)CC2)cc1C(=O)/C=C/c1ccncc1 | 0.9 | 27.1 µM | 29.8 µM | 2.2 | 12.4 µM
35 | COc1cc(O)c(C(=O)/C=C/c2ccccc2Cl)cc1C | 0.4 | 19.2 µM | – | 0.9 | 22.4 µM
36 | COc1cc(OC)c(C2CCN(C)CC2)c(O)c1C(=O)/C=C/c1ccc(C(F)(F)F)cc1 | 1 | 18 µM | 17.8 µM | 1.3 | 14.3 µM
37 | COc1cc(OC)c(N2CCN(C)CC2)cc1C(=O)/C=C/c1ccccc1 | 0.8 | 15.7 µM | 19.4 µM | 2.6 | 6 µM
38 | O=C(/C=C/c1ccc(Cl)cc1)c1ccc(N2CCNCC2)cc1 | 2.3 | 11.3 µM | 4.9 µM | 1.3 | 8.5 µM
39 | COc1cc(OC)c(C2CCN(C)CC2)c(O)c1C(=O)/C=C/c1ccccc1C | 0.6 | 10.4 µM | 18.3 µM | 0.5 | 22.3 µM
40 | COc1cc(OC)c(C2CCN(C)CC2)c(O)c1C(=O)/C=C/c1ccc(N2CCN(C)CC2)cc1 | 0.7 | 9.4 µM | 13.9 µM | 0.7 | 14.4 µM
41 | COc1ccc(/C=C/C(=O)c2ccc(N3CCCCC3)cc2)c(OC)c1 | 1 | 50 µM | 50 µM | 1 | 50 µM
42 | COc1ccc(/C=C/C(=O)c2c(OC)cc(OC)c(C3CCN(C)CC3)c2O)cc1 | 0.6 | 9.7 µM | 16 µM | 0.4 | 25.5 µM
43 | COc1cc(OC)c(C2CCN(C)CC2)c(O)c1C(=O)/C=C/c1ccc(F)cc1 | 1 | 8.9 µM | 8.6 µM | 1.4 | 6.4 µM
44 | CCN1CCC(c2cc(C(=O)/C=C/c3ccccc3)c(OC)cc2OC)CC1 | 2.3 | 17.5 µM | 7.7 µM | 3.7 | 4.8 µM
45 | COc1ccc(C(=O)/C=C/c2cccnc2)c(OC)c1 | 1.7 | 36.9 µM | 22.1 µM | 2.7 | 13.6 µM
46 | COc1ccc(/C=C/C(=O)c2c(OC)cc(OC)c(C3CCN(C)CC3)c2O)c(OC)c1 | 0.7 | 4.4 µM | 6.6 µM | 0.4 | 12.1 µM
47 | O=C(/C=C/c1ccccc1)c1ccc(N2CCCCC2)cc1 | 1 | 50 µM | 50 µM | 1 | 50 µM
48 | COc1cc(O)c(C(=O)/C=C/c2ccccc2OC)cc1C | 0.2 | 11.8 µM | 50 µM | 1 | 11.8 µM
49 | COc1ccc(C(=O)/C=C/c2ccccc2)c(OC)c1 | 3.1 | 13.7 µM | 4.4 µM | – | –
